# Assay outcomes as filed in PubChem.
# C2C12 statin: suppression of simvastatin myotoxicity. actives 0.78% (n = 330,000). rescue of ATP level, % at 7.49 µM. C2C12 myotubes + simvastatin, ATP luminescence, 48 h; scaled: DMSO 0, geranylgeraniol control 100;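 active = mean ATP rescue above about 67%, or every replicate alone reaching that limit, limit read from the data, passing the limit was not always enough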;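 also: myotubes were challenged with 10 µM simvastatin during compound exposure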
# SUMO Mot1 rescue: SUMOylation pathway inhibition by Mot1-301 growth rescue | S. cerevisiae Mot1-301 growth rescue, ATP luminescence, 38.5C; percent above DMSO median, 100 means doubled | growth rescue, % at 18.8 µM | actives 1% (n = 320,000);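 active = every valid replicate shows activation above 250% relative to neutral control wells; inactive = the rest, any valid replicate at or below 250%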
# Cneo AK release: causes C. neoformans cell lysis; lysis activity, % at 15 µM; actives 0.2% (n = 360,000); adenylate kinase release luminescence, 4 h; normalised: neutral wells 0, clomiphene wells 100; AID 651654;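 active = mean lysis activity across replicates of at least 80%, whatever share of replicates individually reach that level; inactive = mean lysis activity below 80%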
#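 read-out = cell lysis signal | test system = log-phase Cryptococcus neoformans yeast cells | input = cells at 5 × 10^6 per mL | medium = fresh YPD growth medium | signal = luminescent adenylate kinase detection reagent | timing = 4 h at 37 °C static, read 1 h later | dosing = single dose | controls = Clomiphene as positive lysis control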
# Efflux pump mplx: blocks antifungal efflux pumps in multiplex yeast assay | S. cerevisiae Candida pump triplex, Nile Red efflux | inhibition, % at 10 µM | actives 0.44% (n = 330,000);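 active = plate passing quality check with inhibition over a set limit, or well fluorescence over plate mean plus 4 SD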;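 also: Nile Red retained in pooled yeast measured as flow cytometry median fluorescence; higher means more Nile Red kept so more efflux inhibition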
# Yeast cmpd fluor: compound fluorescence in yeast efflux pump counter-screen; shares compounds with Efflux pump mplx; S. cerevisiae AD/pABC3, flow cytometry; fluorescence ratio to DMSO, % at 10 µM; actives 4% (n = 1,700); AID 588517;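 active = fluorescence ratio to DMSO above its plate's cutoff, the plate mean ratio plus 5 SD, cut at about 210% in these data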;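 also: unstained yeast with no Nile Red so the signal is compound autofluorescence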
# Mdr1 pump inh: blocks the Candida albicans Mdr1 efflux pump in yeast | shares compounds with Efflux pump mplx | AID 588518 | inhibition, % at 10 µM | S. cerevisiae AD/CaMDR1, Nile Red efflux, flow cytometry | actives 1% (n = 1,700); in the data active = inhibition above about 26%;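 also: higher means more Nile Red retained so more efflux inhibition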
# CaCdr2 efflux inh: blocks the Candida albicans Cdr2 efflux pump in yeast; shares compounds with Efflux pump mplx; S. cerevisiae AD/CaCDR2, Nile Red retention, flow cytometry; Nile Red retention ratio vs DMSO, % at 10 µM; actives 4% (n = 1,700); AID 588520; in the data active = Nile Red retention ratio vs DMSO above about 190%;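 also: higher ratio means more blocking of Cdr2 efflux of the dye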
# Cdr1 pump inh: inhibitors of Candida albicans Cdr1 efflux pump | shares compounds with Efflux pump mplx | S. cerevisiae AD/CaCDR1, Nile Red efflux, flow cytometry | inhibition, % at 10 µM | actives 1% (n = 1,700) | AID 588522;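 active = inhibition above the screen-wide mean plus twice its standard deviation, cut at about 32% in these data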
# A number is an active result; - = inactive; . = no result given. Compounds with a hit are over-represented: about 1.8% of the library has one in this group of screens.
SMILES,C2C12 statin,SUMO Mot1 rescue,Cneo AK release,Efflux pump mplx,Yeast cmpd fluor,Mdr1 pump inh,CaCdr2 efflux inh,Cdr1 pump inh
COc1ccccc1CC(NC(C)=O)C(=O)NC1CCN(C(=O)c2cccc(Cl)c2)CC1 (centres undefined),-,-,-,-,.,.,.,.
CCOc1ccc(S(=O)(=O)N2CCCCCC2)cc1,-,-,-,9.8,-,-,-,-
O=C(c1cc2c(ccc3ccccc32)o1)N1CCN(c2ncc(C(F)(F)F)cc2Cl)CC1,-,-,-,51.7,-,-,-,-
O=C(CNC(=O)C1COc2ccccc2O1)N/N=C\c1cccc(O)c1 (centres undefined),.,-,.,7.6,-,-,-,-
COc1ccccc1-c1sc2cc3c(cc2c1-c1ccc(OCCN2CCOCC2)cc1)OCO3,-,.,-,-,-,-,-,-
Cc1cc2ncn(/N=C/c3ccc([N+](=O)[O-])s3)c2cc1C,.,-,.,-,.,.,.,.
COc1ccc(CCC(C)N(C)Cc2ccccc2)cc1 (centres undefined),-,-,-,-,.,.,.,.
C[C@H]1CN([C@@H](C)CO)C(=O)c2cc(NS(=O)(=O)c3ccc(Cl)cc3)ccc2O[C@H]1CN(C)Cc1ccc(Cl)c(Cl)c1,-,.,-,.,.,.,.,.
COc1ccccc1-c1nc(C(N)=O)c2[nH]c(=O)n(-c3cccc(C)c3)c2n1,-,-,.,0.4,-,-,-,-
COCCn1c(C)cc(C(=O)COC(=O)c2ccccc2Br)c1C,-,-,-,-,.,.,.,.
COc1ccccc1NS(=O)(=O)c1ccc(Br)s1,-,-,-,-,.,.,.,.
COC(=O)C1=C(N)OC2=C(C(=O)CC(C)(C)C2)C1c1ccccc1OC (centres undefined),-,-,-,-,.,.,.,.
CCN(Cc1ccccc1)C(c1ccc(C)cc1)c1nnnn1C(C)(C)CC (centres undefined),-,-,-,-,.,.,.,.
O=C(c1ccc(F)cc1)C1CCN(C(=O)NCc2ccccc2)CC1,-,-,-,-,.,.,.,.
CCOC(=O)[C@H]1[C@H]2COc3ccc(Br)cc3[C@@H]2N2C(=O)c3cc(OC)c(OC)cc3NC(=O)[C@@]12C,-,-,-,.,.,.,.,.
COc1ccc2oc(C(=O)OCC(=O)N3CCN(S(=O)(=O)c4ccc(C)cc4)CC3)c(C)c2c1,-,-,-,-,.,.,.,.
O=C(c1ccccc1)C1Oc2ccccc2C2CC(c3cccs3)=NN12 (centres undefined),-,-,-,1.5,-,-,-,-
COc1ccc(NC(=O)COCC(=O)Nc2ccc(C)cc2)cc1,-,-,-,-,.,.,.,.
O=C(c1sc2ccccc2c1Cl)N1CCN(c2ccccc2F)CC1,-,-,-,20.8,-,-,-,-
COc1ccc(Cl)cc1C(=O)N1CCC2(CC1)CC(=O)c1ccccc1O2,.,-,.,-,.,.,.,.
Cc1cc(NC(=O)C(C)Sc2nc(-c3cccs3)nc3ccccc23)no1 (centres undefined),-,.,-,.,.,.,.,.
COc1ccc2c(-c3cnc(N4CCOCC4)nc3)c(-c3ccc(S(C)(=O)=O)cc3)sc2c1,-,-,-,-,.,.,.,.
COc1ccc(NC(=O)/C=C/C(=O)O)c([N+](=O)[O-])c1,.,-,-,-,.,.,.,.
COc1ccccc1C(=O)OCC(=O)NC(C)CCc1ccccc1 (centres undefined),-,-,-,-,.,.,.,.
COc1cc(/C=C/C(=O)OCC(=O)NCC2CCCO2)ccc1OCC#N (centres undefined),.,-,-,6.5,-,-,-,-
SMILES,C2C12 statin,SUMO Mot1 rescue,Cneo AK release,Efflux pump mplx,Yeast cmpd fluor,Mdr1 pump inh,CaCdr2 efflux inh,Cdr1 pump inh
COc1cc(C(=O)NC(=S)Nc2ccc3c(c2)C(=O)N(C)C3=O)cc(OC)c1OC,.,-,.,12,-,-,-,-
Cc1ccc2c(c1)C(=O)N1[C@H]3c4cc(Cl)ccc4OC[C@@H]3[C@H](c3ccccc3)[C@]1(C)C(=O)N2,-,-,-,-,-,-,-,-
C[C@@]12C(=O)Nc3cc(Cl)ccc3C(=O)N1[C@H]1c3cc(Cl)ccc3OC[C@@H]1[C@@H]2c1ccccc1,-,-,-,-,-,-,-,-
Oc1ccc(N=Nc2c(O)ccc3ccccc23)cc1,-,-,-,0.8,-,-,204,-
C=CC[C@@H](CC(=O)N(CCO)Cc1ccccc1)C(=O)N[C@H](COC(=O)[C@@H](CC=C)Cc1ccc(F)cc1)Cc1c[nH]c2ccccc12,-,-,-,162.3,-,135.8,-,135.5
N#CC(C(=O)NCc1ccccc1)c1nc2ccccc2nc1N1CCCC1 (centres undefined),.,-,-,0.9,-,-,-,-
